TNF necrop inh = inhibitors of TNF-alpha triggered necroptosis, primary screen, cell-based, Jurkat FADD-/-, single concentration. actives 0.068% (n = 220,000). AID 463075, 2010. activation (protection from cell death), % at 10 µM. Jurkat FADD-/- TNF necroptosis rescue, ATP luminescence, 24 h; 0 = TNF only, 100 = no-TNF cells;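 active = activation, meaning protection from cell death, of at least 50% relative to plate controls; inactive = activation below 50%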;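 also: necroptosis triggered by 40 ng/mL TNF-alpha added together with compound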
L929 necroptosis = inhibitors of zVAD-triggered necroptosis, primary screen, L929 cells. viability rescue, % at 10 µM. actives 0.38% (n = 220,000). AID 1377, 2008. L929 zVAD necroptosis rescue, ATP luminescence, 24 h; with zVAD 60 µM;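 active = activation, scaled between plate controls, above about 75%, limit read from the data; inactive = activation under that limit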;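 also: 0% = zVAD with DMSO and 100% = DMSO alone without zVAD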
Mdm2 ligase inh = MDM2-luciferase reporter signal enhancers, primary screen, MDM2 E3 ligase inhibitor project, cell-based, luminescence, 1536-well. E3 ubiquitin-protein ligase Mdm2 (Homo sapiens), Q00987. cell-based MDM2 ubiquitination luciferase reporter, 2 h; 0 = plate control, 100 = twice control, blank-subtracted. signal enhancement, % at 5 µM. actives 0.11% (n = 210,000). AID 1230, 2008;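 active = signal enhancement of 30% or more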;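 also: luminescence tracks abundance of the self-degrading MDM2-luciferase fusion protein; higher signal means inhibition of MDM2 E3 ligase activity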
Target sequence (Q00987 whole entry, looked up, the tested form may be a part): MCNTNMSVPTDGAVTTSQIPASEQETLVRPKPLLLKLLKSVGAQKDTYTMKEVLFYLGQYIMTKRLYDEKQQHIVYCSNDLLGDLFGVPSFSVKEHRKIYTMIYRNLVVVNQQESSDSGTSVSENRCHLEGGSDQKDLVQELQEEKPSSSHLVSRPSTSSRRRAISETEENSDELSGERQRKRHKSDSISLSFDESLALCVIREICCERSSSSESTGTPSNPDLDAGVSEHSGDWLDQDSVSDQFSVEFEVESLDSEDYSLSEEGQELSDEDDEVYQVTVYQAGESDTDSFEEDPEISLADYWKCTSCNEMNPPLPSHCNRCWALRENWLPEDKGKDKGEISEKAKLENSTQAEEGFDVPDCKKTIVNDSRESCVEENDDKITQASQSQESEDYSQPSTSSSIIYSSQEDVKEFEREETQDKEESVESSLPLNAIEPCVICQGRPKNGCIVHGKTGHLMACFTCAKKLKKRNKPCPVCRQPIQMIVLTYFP
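Test system: stable mammalian line carrying autodegrading MDM2–luciferase fusion reporter; quantity: 2000 cells in each well; times: 4 h cell settling then 2 h compound exposure, 37 °C; detection: luminescence with SteadyLite reagent, 15 min at room temperature; evaluation: percent signal gain over controls, blank-subtracted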
Wee1 degr inh = Wee1 degradation inhibitors, primary screen, cell-based, HeLa, Wee1K328M-luciferase, luminescence; Wee1-like protein kinase (Homo sapiens), P30291; reporter increase, % at 5 µM; actives 1.2% (n = 220,000); HeLa Luc-Wee1K328M stability; 100% = proteasome inhibitor MG132 effect;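 active = activation above the mean of all tested compounds plus 3 SD, set per screening run, cut at about 8.8% in these data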;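 also: cells exposed to compound for 20 h before luminescence read; 0% = DMSO alone and 100% = MG132 at 30 µM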
Pf gamet viab = late stage P. falciparum gametocyte viability inhibitors, primary screen, ATP luminescence, HTS; P. falciparum stage V gametocytes, 24 h; inhibition, % at 10.9 µM; actives 0.065% (n = 150,000); AID 743093, 2013;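 active = inhibition above the mean plus 3 SD of compounds within the control limits, set per campaign, cut at about 38% in these data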;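 also: 0% = DMSO wells and 100% = medium only without gametocytes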
* = called active by the depositor; / = not tested or not shown. Hits are enriched below; roughly 1.6% of the tested compounds scored in any of these assays.

SMILES	TNF necrop inh	L929 necroptosis	Mdm2 ligase inh	Wee1 degr inh	Pf gamet viab
O=C(O)c1ccccc1P(=O)(c1ccccc1)c1ccccc1	-1	0	-5	2	-8
Cc1ccc(C(=O)/C=C/c2ccc(-c3ccc(C)cc3)o2)cc1	2	1	-5	2	/
CCN(CC)S(=O)(=O)c1ccc2nc(NC(=O)c3cccs3)sc2c1	0	0	1	0	-16
CN1CCN(C(=O)C2=C[C@@H](c3ccc(Br)cc3)C[C@@H](OCc3ccc(CO)cc3)O2)CC1	2	0	/	9.8*	/
CCOc1ccccc1C(=O)NC1CC2CCCC(C1)N2Cc1nnnn1Cc1ccco1 (centres undefined)	1	0	-9	1	9
O=[N+]([O-])c1cccc(/C=C/c2ccccn2)c1	-17	0	-6	10.0*	/
CCCCCn1c(NC(=O)c2ccco2)c(S(=O)(=O)c2ccc(C)cc2)c2nc3ccccc3nc21	-4	0	-13	0	/
NC(=O)c1sc2nc(-c3ccccc3)ccc2c1N	/	/	/	/	-4
CN(CCC(=O)Nc1ccc2c(c1)OCO2)Cc1ccccc1	0	-1	-3	10*	/
CCOc1ccccc1C1N=C(c2ccc(OC)cc2)CC(c2ccccc2O)N1 (centres undefined)	0	3	-8	6	/
COc1ccc(/C=C2\CCc3c2nc2ccccc2c3C(=O)O)cc1OC	-2	1	-63	6	-10
C#CCOCCOCCOCCNc1nc(N2CCN(C(=O)C([C@@H](C)CC)n3cc(C(N)CC(C)C)nn3)CC2)nc(N2CCN(C(=O)[C@H](CCC(=O)O)n3cc(C(N)Cc4ccc(O)cc4)nn3)CC2)n1 (some centres undefined)	1	0	/	11*	/
Cc1ncsc1C(=O)N1N=C2/C(=C/c3ccc(N4CCOCC4)cc3)CCCC2C1c1ccc(N2CCOCC2)cc1 (centres undefined)	-5	1	-24	9.0*	/
CC(C)(C)n1cnc2cc(NS(=O)(=O)c3ccccc3)ccc21	1	0	2	2	-4
COc1ccc(CCNC(=O)C2CC(=O)N(CCc3ccc(C)cc3)C2)cc1OC (centres undefined)	0	0	-9	1	-27
CN(C)c1ccc(CN2CCCCC2)cc1	2	0	/	-2	/
O=C(NN=C1CCCC1)c1n[nH]c2c1CCCC2	1	-1	-56	0	/
CCOCCCNc1nc2ccccc2[nH]1	0	0	-9	10*	/
O=C(/C=C/c1ccccc1)Nc1ccc(N2CCCCC2)cc1	0	2	5	9.0*	1
CC(C)C1N=C(c2ccc3c(c2)OCO3)CC(c2ccccc2O)N1 (centres undefined)	1	5	-2	9.4*	/
CC(=C/C(=O)O)/C=C/c1ccc([N+](=O)[O-])cc1	0	0	-4	11*	-25
Cc1ccc(S(=O)(=O)NNC(=O)c2sc3nc(C)cc(C)c3c2-n2cccc2)cc1	-2	0	-16	-1	-5
CCCCCCc1cc2cc(C(=O)OCC)c(=O)oc2cc1O	-3	2	-14	9.9*	25
O=C(NC1CC1)c1sc2cc([N+](=O)[O-])ccc2c1Cl	-3	0	0	1	5
OCC(Cc1ccccc1)NCc1ccccc1C(F)(F)F (centres undefined)	2	1	-49	-1	-8
O=C(NC(=O)c1ccccc1Cl)Nc1ccc(-c2cnco2)cc1	0	1	-7	10.0*	-9
COC(=O)CC1C(=O)NCCN1C(=S)NC(=O)c1sc2ccccc2c1Cl (centres undefined)	-1	1	-4	10*	4
COc1ccc(-c2csc(Nc3ccccc3)[n+]2CC(O)c2ccc([N+](=O)[O-])cc2)cc1 (centres undefined)	4	3	-10	9.3*	-1
O=C(Nc1ncc(Cc2ccccc2)s1)C1=NCCN1	-1	-1	-18	-2	38*
